Laboratory results from ChEMBL document CHEMBL1158041, “Diterpenoids, norditerpenoids, and secosteroids from the Formosan soft coral Cespitularia hypotentaculata” (2006).
≈ marks a conversion by molar mass, not a printed value.

Key:
P388 = assay: Cytotoxicity against mouse P388; format: functional
Procedure, shortened: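 Murine P-388 leukemia cells were a gift from an academic laboratory; cytotoxicity reported as ED50 in µg/mL.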

HT-29 = assay: Cytotoxicity against human HT-29; format: functional
Procedure, shortened: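 HT-29 human colon cells obtained from the American Type Culture Collection; cytotoxicity reported as ED50 in µg/mL.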

[1] = read-out: ED50 (the source's name)

Structure (SMILES) | Activity (P388) | Activity (HT-29) | EC50 (P388; [1]) [µg/mL] | EC50 (HT-29; [1]) [µg/mL]
C=C1CC[C@@H]2CC[C@H](OC(=O)C/C(C)=C/[C@@H](O)C1)C(=O)C2(C)C | Not toxic | Not toxic |  | 
C=C1CC[C@@H]2CC[C@H](O)[C@@](O)(C(=O)C/C(C)=C/[C@@H](O)C1)C2(C)C | Not toxic | Not toxic |  | 
C=C1CC[C@@H]2CCC3=C(C(=O)[C@H](C3=O)/C(C)=C/[C@@H](O)C1)C2(C)C | Not toxic | Not toxic |  | 
C=C1CC[C@@H]2CCC3=C([C@@H](C/C(C)=C/[C@@H](O)C1)OC3=O)C2(C)C [CESPITULARIN O] |  | Not toxic | 3.4 (≈ 10.7 µM) | 
C=C1CC[C@@H]2CCC3=C(C(=O)[C@@H](/C(C)=C/[C@@H](OC(C)=O)C1)[C@H]3O)C2(C)C | Not toxic | Not toxic |  | 
CC(C)CCC[C@@H](C)[C@H]1CC[C@@H]([C@@H]2C[C@H]3O[C@]34C[C@@H](O)CC[C@]4(C)C2=O)[C@]1(C)CCO | Not toxic |  |  | 1 (≈ 2.3 µM)
C=C1CC[C@@H]2CCC3=C(C(=O)[C@H]([C@H]3O)[C@@]3(C)O[C@@H]3[C@@H](O)C1)C2(C)C | Not toxic | Not toxic |  | 
C=C1CC[C@@H]2CC[C@@H](O)[C@@](O)(C(=O)C/C(C)=C/[C@@H](O)C1)C2(C)C | Not toxic | Not toxic |  | 
C=C1CC[C@@H]2CCC3=C(C(=O)[C@H](C3=O)/C(C)=C/[C@@H](OC(C)=O)C1)C2(C)C | Not toxic | Not toxic |  | 
CC(C)[C@@H](C)[C@@]1(C)C[C@@H]1[C@@H](C)[C@H]1CC[C@@H]([C@@H]2C[C@H]3O[C@]34C[C@@H](O)CC[C@]4(C)C2=O)[C@]1(C)CCO | Not toxic | Not toxic |  | 
C=C1CC[C@@H]2CCC3=C(C2(C)C)[C@@](OC)(C/C(C)=C/[C@@H](O)C1)OC3=O | Not toxic | Not toxic |  | 
C=C1CC[C@@H]2O[C@@]2(C)CC[C@@H]2/C(=C/C=C/C(C)C)C(=O)OC[C@@H]12 | Not toxic | Not toxic |  | 
